From ChEMBL document CHEMBL1649125, “Efficacy of the novel diamidine compound 2,5-Bis(4-amidinophenyl)- furan-bis-O-Methlylamidoxime (Pafuramidine, DB289) against Trypanosoma brucei rhodesiense infection in vervet monkeys after oral administration” (2009) come the findings set out here.

What all share (format): functional
Test [1] deals with Trypanosoma brucei rhodesiense. Put plainly: Antitrypanosomal activity against Trypanosoma brucei rhodesiense infected in vervet monkey 520 assessed as time to detect CSF parasitosis at 10 mg/kg, po administered on day 28 post infection for 10 days measured after 7 to 14 days. Put shortly: (§1)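 Trypanosomes and white cells in free-flowing CSF were counted by hemocytometer. Negative CSF was centrifuged and re-examined. Samples still negative were inoculated at 0.2 ml intraperitoneally into two mice each. Drug was given once daily by oral gavage: 5 days from day 7 p.i., or 10 days from day 28 p.i.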

Test [2] concerns Trypanosoma brucei rhodesiense. As to the kind of experiment: Antitrypanosomal activity against Trypanosoma brucei rhodesiense infected in vervet monkey 484 assessed as time to detect CSF parasitosis at 1 mg/kg, po administered on day 7 post infection for 5 days measured after 14 to 21 days by microscopy. Put shortly: as §1
In test [3] the test system is Trypanosoma brucei rhodesiense. Put plainly: Antitrypanosomal activity against Trypanosoma brucei rhodesiense infected in vervet monkey 501 assessed as time to detect parasitemia at 10 mg/kg, po administered on day 28 post infection for 10 days. Put shortly: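 Parasitemia was monitored from 3 days p.i. in ear-prick or inguinal venous blood. Methods were wet-film microscopy (detection limit 10^5 trypanosomes/ml) and hematocrit centrifugation technique (detection limit 10^3 trypanosomes/ml). Drug was given once daily by oral gavage: 5 days from day 7 p.i., or 10 days from day 28 p.i.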

In test [4] the test system is Trypanosoma brucei rhodesiense. Put plainly: Antitrypanosomal activity against Trypanosoma brucei rhodesiense infected in vervet monkey assessed as body weight change at 10 mg/kg, po administered on day 28 post infection for 10 days measured on day 28 post treatment. Put shortly: (§2)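 Body weight change is given as percent of the mean preinfection weight (n=3 per group). It was recorded at day 0 p.t., day 28 p.t. and end point. Oral gavage was once daily: 5 days from day 7 p.i., or 10 days from day 28 p.i.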

Test [5] deals with Trypanosoma brucei rhodesiense. As to the kind of experiment: Antitrypanosomal activity against Trypanosoma brucei rhodesiense infected in vervet monkey assessed as body weight change at 10 mg/kg, po administered on day 7 post infection for 5 days. The essentials: as §2
Test [6] has as its system Trypanosoma brucei rhodesiense. Put plainly: Antitrypanosomal activity against Trypanosoma brucei rhodesiense infected in vervet monkey assessed as body weight change at 10 mg/kg, po administered on day 7 post infection for 5 days measured on day 28 post treatment. The essentials:
as §2

The test system of test [7] is Trypanosoma brucei rhodesiense. Put plainly: Antitrypanosomal activity against Trypanosoma brucei rhodesiense infected in vervet monkey assessed as change in packed cell volume at 10 mg/kg, po administered on day 28 post infection for 10 days. Put shortly:
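Three vervet monkeys were infected intravenously with T. b. rhodesiense KETRI 2537 and treated in late-stage disease. From day 28 p.i., a drug suspension was given by oral gavage once daily for 10 consecutive days. PCV was reported as % change from the mean preinfection value at day 0 p.t., day 28 p.t. and endpoint. Monitoring continued up to 180 days p.t.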

With `CONC(=N)c1ccc(-c2ccc(-c3ccc(C(=N)NOC)cc3)o2)cc1` [PAFURAMIDINE], the figures for the Time in test [1], in test [2] and in test [3] were 119 days, 14 days and 56 days, respectively. In addition, the Activity in test [4] is on record as -8.1%; in test [5] it was -6.3%; in test [6], 0%; in test [7] it was -41.3%.
